The values below come from ChEMBL document CHEMBL4699408, “Synthesis and evaluation of anticancer activity of new 9-acridinyl amino acid derivatives” (RSC Med Chem, 2020).

In one data set the test system is K562. Kind of data set: Cytotoxicity against human K562 cells assessed as reduction in cell viability incubated for 72 hrs by MTT assay. The class given is functional, cell-based. Particulars: K562, 72 h.
Data set [1] relates to A549. Kind of data set: Cytotoxicity against human A549 cells assessed as reduction in cell viability incubated for 72 hrs by MTT assay. To be noted: A549, 72 h. The class given is functional, cell-based.
For the next data set, the system named is MRC5. Briefly: Cytotoxicity against human MRC5 cells assessed as reduction in cell viability incubated for 72 hrs by MTT assay. The class given is cell-based. Particulars: MRC5, 72 h. On the technique in general: Formazan colour is commonly taken as a measure of viable cells.
The subject of data set [2] is A549. Briefly: Induction of apoptosis in human A549 cells assessed as early apoptotic cells at IC50 concentration after 48 hrs by annexin V-FITC/propidium iodide staining based flow cytometry (reference value: 0.9 %). It is filed as functional. In general terms: A flow cytometer gives signals particle by particle.
For data set [3], the target named is DNA topoisomerase 2-alpha (Homo sapiens, UniProt P11388). Kind of data set: Inhibition of human topoisomerase 2alpha using supercoiled pNO1 plasmid DNA as substrate incubated for 30 mins by fluorescence based microplate reader analysis.
In data set [4] the test system is A549. Briefly: Induction of apoptosis in human A549 cells assessed as late apoptotic cells at IC50 concentration after 48 hrs by annexin V-FITC/propidium iodide staining based flow cytometry (reference value: 0.7 %). The class given is functional.
Data set [5] deals with A549. Kind of data set: Induction of cell cycle arrest in human A549 cells assessed as effect on cell cycle distribution at IC50 concentration incubated for 24 to 48 hrs by RNaseA/propidium iodide staining based flow cytometry. It is filed as functional. Particulars: time hrs 24-48.
A short description of data set [6]: Cytotoxicity against unstimulated human blood Leucocytes assessed as cell viability at 6.25 to 100 uM incubated for 24 to 72 hrs by MTT assay. To be noted: leucocyte.
Data set [7] relates to A549. Kind of data set: Inhibition of colony formation in human A549 cells at IC50 concentration incubated for 48 hrs followed by cell washing and measured after 10 days by crystal violet staining based assay relative to control. The class given is functional.
The subject of another data set is DNA. Briefly: Binding affinity to DNA isolated from human A549 cells assessed as intercalating activity at 100 uM after 1 hr by electrophoretic mobility shift assay. Summed up: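 Genomic DNA isolated from A549 cells (proteinase K/SDS lysis, salt precipitation, ethanol precipitation); 0.5 μg DNA incubated 1 h at room temperature with 100 μM compound in 5 mM Tris-HCl/50 mM NaCl buffer; run on 0.8% agarose gel 4 h at 30 V, GelRed stained; binding read as shift in DNA mobility.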

Data set [8] has as its system A549. Briefly: Cell cycle arrest in human A549 cells assessed as accumulation in G2/M phase at IC50 concentration incubated for 48 hrs by RNaseA/propidium iodide staining based flow cytometry (reference value: 11 %). The class given is functional.
Data set [9] deals with A549. Briefly: Cell cycle arrest in human A549 cells assessed as accumulation in G2/M phase at IC50 concentration incubated for 24 hrs by RNaseA/propidium iodide staining based flow cytometry (reference value: 9 %). The class given is functional.
The subject of data set [10] is A549. Briefly: Cell cycle arrest in human A549 cells assessed as accumulation in S phase at IC50 concentration incubated for 24 hrs by RNaseA/propidium iodide staining based flow cytometry. It is filed as functional.
The subject of data set [11] is A549. Kind of data set: Cell cycle arrest in human A549 cells assessed as accumulation in SubG1 phase by measuring late apoptotic cells with fragmented DNA content at IC50 concentration incubated for 48 hrs by RNaseA/propidium iodide staining based flow cytometry. It is filed as functional.

Active and inactive are the calls of the source. No cut-off for these calls is given here.

DNA topoisomerase 2-alpha, sequence (P11388 whole entry): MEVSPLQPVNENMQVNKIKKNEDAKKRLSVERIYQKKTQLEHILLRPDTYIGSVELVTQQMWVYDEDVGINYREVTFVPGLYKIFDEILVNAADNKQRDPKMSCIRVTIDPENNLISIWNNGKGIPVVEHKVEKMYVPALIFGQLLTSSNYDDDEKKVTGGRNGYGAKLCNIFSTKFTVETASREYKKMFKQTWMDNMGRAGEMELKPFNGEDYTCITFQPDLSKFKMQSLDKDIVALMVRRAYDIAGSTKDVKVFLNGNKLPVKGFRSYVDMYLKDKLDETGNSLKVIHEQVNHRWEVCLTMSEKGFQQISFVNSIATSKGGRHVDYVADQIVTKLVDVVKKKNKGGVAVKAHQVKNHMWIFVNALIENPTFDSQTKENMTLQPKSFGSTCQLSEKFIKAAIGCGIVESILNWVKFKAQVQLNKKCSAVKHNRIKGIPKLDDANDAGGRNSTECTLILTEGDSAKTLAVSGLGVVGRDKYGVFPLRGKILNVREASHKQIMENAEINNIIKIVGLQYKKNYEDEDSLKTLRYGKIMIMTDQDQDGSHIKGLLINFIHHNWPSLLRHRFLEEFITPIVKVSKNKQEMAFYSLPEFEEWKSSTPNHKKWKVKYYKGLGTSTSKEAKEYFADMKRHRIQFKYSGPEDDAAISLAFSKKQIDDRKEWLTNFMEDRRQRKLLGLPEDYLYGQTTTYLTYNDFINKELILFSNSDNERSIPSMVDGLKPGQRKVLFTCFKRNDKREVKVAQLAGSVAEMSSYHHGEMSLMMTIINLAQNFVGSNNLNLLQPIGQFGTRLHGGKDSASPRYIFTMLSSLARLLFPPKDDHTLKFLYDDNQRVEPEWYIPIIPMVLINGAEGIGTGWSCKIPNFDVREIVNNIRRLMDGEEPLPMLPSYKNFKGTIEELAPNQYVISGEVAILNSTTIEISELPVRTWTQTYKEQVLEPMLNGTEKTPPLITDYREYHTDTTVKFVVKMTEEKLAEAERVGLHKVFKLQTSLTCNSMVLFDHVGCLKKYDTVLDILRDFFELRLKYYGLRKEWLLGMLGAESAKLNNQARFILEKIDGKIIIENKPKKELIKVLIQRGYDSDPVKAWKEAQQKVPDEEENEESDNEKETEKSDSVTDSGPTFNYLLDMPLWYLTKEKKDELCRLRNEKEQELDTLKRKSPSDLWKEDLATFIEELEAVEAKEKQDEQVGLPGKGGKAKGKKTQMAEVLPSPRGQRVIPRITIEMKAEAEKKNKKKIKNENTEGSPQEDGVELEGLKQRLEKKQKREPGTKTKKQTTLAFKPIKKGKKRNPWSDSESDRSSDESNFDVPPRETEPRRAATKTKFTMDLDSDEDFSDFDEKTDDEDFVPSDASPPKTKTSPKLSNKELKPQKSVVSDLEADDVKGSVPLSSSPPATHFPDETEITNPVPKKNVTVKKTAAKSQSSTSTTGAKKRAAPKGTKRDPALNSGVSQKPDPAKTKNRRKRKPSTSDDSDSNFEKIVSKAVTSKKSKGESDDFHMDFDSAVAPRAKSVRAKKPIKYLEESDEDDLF

Broadly, the IC50 is the concentration needed to halve the response being measured. `COC(=O)[C@H](Cc1cn(C)c2ccccc12)Nc1c2ccccc2nc2ccccc12`: the IC50 with K562 stood at 46.6 µM; with A549 [1], 29.5 µM; with MRC5, 56.1 µM.
For `CCCOC(=O)CCCCCNc1c2ccccc2nc2ccccc12` the same measures were 75 µM, 72.4 µM and 58.8 µM.
In the case of `COC(=O)[C@H](Cc1ccccc1)Nc1c2ccccc2nc2ccccc12`, the IC50 in the data set on K562 came out at 40.6 µM; in the data set with A549 [1], 25.7 µM; with MRC5, 47.6 µM.
Regarding `CCOC(=O)CCNc1c2ccccc2nc2ccccc12`, the Activity in the data set on A549 [2] is recorded as 3.7%; in the data set on A549 [4] it was 1.2%; in data set [6], “Non-Toxic”. In addition, the IC50 was 13 µM in data set [3], 19.2 µM in the data set with K562, 6.15 µM in the data set on A549 [1] and 12.1 µM in the data set with MRC5. Also, the outcome in the data set on A549 [5] and in the data set with DNA was inactive. In addition, the “inhibition (INH)” value in the data set with A549 [7] is listed as more than 95%.
Turning to `CCOC(=O)CCCCCNc1c2ccccc2nc2ccccc12`, the IC50 came out at 34.5 µM in the data set with K562, 36.3 µM in the data set on A549 [1] and 25.1 µM in the data set with MRC5.
`CCCOC(=O)CCNc1c2ccccc2nc2ccccc12`: the Activity is recorded as 4.6% in the data set with A549 [2]; 2.9% with A549 [4]; 19% with A549 [8]; 12% in the data set with A549 [9]; “Non-Toxic” in [6]. In addition, the IC50 in [3] was found to be 14 µM; in the data set with K562, 16.4 µM; in the data set on A549 [1], 6.3 µM; with MRC5, 11.6 µM. Moreover, in the data set on A549 [7], the “inhibition (INH)” value was more than 95%. Moreover, the result with DNA was inactive.
As to `CCOC(=O)CCCNc1c2ccccc2nc2ccccc12`, the figures for the Activity (in the data set with A549 [2]; in the data set on A549 [4]; in data set [6]) were 11.7%, 5.4% and “Non-Toxic”, respectively. Moreover, the IC50 in [3] is 14 µM; with K562, 11.2 µM; in the data set on A549 [1], 9.5 µM; in the data set with MRC5 it was 15.8 µM. Besides, the result in the data set on A549 [5] and in the data set on DNA was inactive. Further, the “inhibition (INH)” value in the data set with A549 [7] was more than 95%.
Regarding `COc1cc(NS(C)(=O)=O)ccc1Nc1c2ccccc2nc2ccccc12` [AMSACRINE], the result in the data set on A549 [10], in the data set with A549 [11] and in the data set with DNA was Active. In addition, the results for the Activity (with A549 [2]; in the data set on A549 [4]; in data set [6]) were 16.1%, 2.8% and “Toxic”, respectively. In addition, the IC50 in [3] came out at 16 µM; in the data set on K562, 13.8 µM; in the data set on A549 [1], 22.2 µM; with MRC5, 15.4 µM.
`CCCOC(=O)CCCNc1c2ccccc2nc2ccccc12`: the Activity in the data set with A549 [2] was 12.5%; with A549 [4] it was 3.8%; with A549 [8] it was 29%; in the data set on A549 [9], 18%; in [6], “Non-Toxic”. The IC50 was found to be 16 µM in data set [3], 21.8 µM with K562, 19.3 µM in the data set on A549 [1] and 16.9 µM in the data set on MRC5. In addition, the “inhibition (INH)” value in the data set on A549 [7] is reported as more than 95%. For the same compound, the outcome in the data set on DNA was Active.
With `Cn1cc(C[C@H](Nc2c3ccccc3nc3ccccc23)C(=O)O)c2ccccc21`, the IC50 in the data set on K562 was determined as 42.4 µM; with A549 [1], 34.1 µM; in the data set with MRC5 it was 47 µM.
For `COC(=O)CCCCCCCNc1c2ccccc2nc2ccccc12`, in that order: 62.9 µM, 62.6 µM and 49.8 µM.
For `COC(=O)[C@H](Cc1c[nH]cn1)Nc1c2ccccc2nc2ccccc12`, in that order: 46.1 µM, 34.3 µM and 65.1 µM.
